# Assays:
# Assay type in all cases: functional, cell-based
# KB = experiment: Cytotoxicity against vincristine-sensitive human KB cells
# Procedure, shortened: (§1)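 Alkaloids tested alone, without vincristine, in parallel on vincristine-sensitive KB and vincristine-resistant KB/VJ300 cells. IC50 determined, in μg/mL.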
# [1] = Cytotoxicity against vincristine-resistant human KB/VJ300 cells; procedure, shortened: as §1
# [2] = Cytotoxicity against multi-drug resistant human KB/VJ300 cells in presence of 0.1 ug/ml vincristine
# Procedure, shortened: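 Multidrug-resistance reversal test in vincristine-resistant KB/VJ300 cells. Test alkaloid is co-applied with vincristine at 0.1 μg/mL (0.12 μM). The IC50 of the test alkaloid is determined under this co-treatment, in μg/mL.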
Structure (SMILES),IC50 (KB) [µg/mL],IC50 [1] [µg/mL],IC50 [2] [µM]
CN1[C@H]2C[C@@H]3[C@@H](CO[C@@]4(C)OC(=O)C[C@@H]34)[C@@H]1Cc1c2n(C)c2ccccc12,> 25,> 25,–
COc1ccc2c(c1)c1c(n2C)[C@@H]2C[C@H]3C(=O)OC[C@H]3[C@H](C1)N2C,> 25,> 25,–
C/C=C1\C(=O)OC[C@H]2[C@@H]3Cc4c(n(C)c5ccc(OC)cc45)[C@H](C[C@@H]12)N3,> 25,> 25,40
CC(O)C[C@@H]1C[C@@H]2N3COC[C@H]1[C@@H]3C[C@]21C(=O)Nc2ccccc21 (some centres not stated),> 25,> 25,–
CC(O)C[C@@H]1C[C@@H]2N3COC[C@H]1[C@@H]3C[C@]21C(=O)N(C)c2ccccc21 (some centres not stated),> 25,> 25,–
CC(O)C[C@@H]1C[C@@H]2N[C@@H](C[C@]23C(=O)N(C)c2ccccc23)[C@@H]1CO (some centres not stated),> 25,> 25,–
C[C@H](O)C[C@@H]1C[C@@H]2N[C@@H](C[C@@]23C(=O)Nc2ccccc23)[C@@H]1CO,> 25,> 25,–
CC(=O)O[C@@H]1[C@@H]2[C@@H]3C[C@H]4c5c(c6ccccc6n5C)C[C@@H]([C@@H]3CO[C@H]2C)N14,> 25,> 25,40
C[C@H]1OC[C@@H]2[C@H]3C[C@H]4c5c(c6ccccc6n5C)C[C@@H]2[N+]4(C)[C@H](O)[C@H]31,> 25,> 25,–
C[C@@H]1OC[C@@H]2[C@H]3C[C@@H]4N([C@H](O)C13)[C@H]2C[C@@]41C(=O)N(C)c2ccccc21,> 25,> 25,–
C[C@H]1OC[C@@H]2[C@@H](C[C@H]3c4c(c5ccccc5n4C)C[C@@H]2N3C)[C@@H]1C=O,> 25,> 25,–
C[C@@H]1OC[C@@H]2[C@@H](C[C@H]3c4[nH]c5ccccc5c4C[C@@H]2N3C)[C@@H]1CO,> 25,> 25,–
C[C@@H]1OC[C@@H]2[C@@H](C[C@@H]3N[C@H]2Cc2c3n(C)c3ccccc23)[C@@H]1CO,> 25,> 25,–
C[C@@H]1OC[C@@H]2[C@@H](C[C@@H]3N[C@H]2Cc2c3n(C)c3ccccc23)[C@H]1CO,> 25,> 25,–
COc1ccc2c(c1)c1c(n2C)[C@@H]2C[C@H]3[C@@H](CO)[C@H](C)OC[C@H]3[C@H](C1)N2C,> 25,> 25,–
CC(=O)C1=COC[C@@H]2[C@H]1C[C@H]1c3[nH]c4ccccc4c3C[C@@H]2N1C,> 25,> 25,–
CC1=C(C=O)[C@@H]2C[C@H]3c4[nH]c5ccccc5c4C[C@@H]([C@@H]2CO1)N3C,> 25,> 25,–
C/C=C1/CN2CC[C@]3(O)c4ccccc4N4[C@H](C(=O)OC)[C@H]1C[C@H]2[C@@H]43,> 25,> 25,–
C/C=C1/CN2CC[C@@]3(O)c4ccccc4N4[C@H](C(=O)OC)[C@H]1C[C@H]2[C@@H]43,> 25,> 25,–
C/C=C1/CN2CC(=O)c3c4n(c5ccccc35)[C@H](C(=O)OC)[C@H]1C[C@@H]42,> 25,> 25,–
C[C@H](O)C1=CN2[C@H]3C[C@H]1[C@@H](CO)[C@@H]2C[C@@]31C(=O)N(C)c2ccccc21,> 25,> 25,–

Structure (SMILES),IC50 (KB) [µg/mL],IC50 [1] [µg/mL],IC50 [2] [µM]
C/C=C1/CN2[C@H]3C[C@H]1C(CO)[C@@H]2C[C@]31Nc2ccccc2C1=O (some centres not stated),> 25,> 25,–
CN1[C@H]2C[C@H]3C(=O)OC[C@H]3[C@@H]1Cc1c2n(C)c2ccccc12,> 25,> 25,–
CC(=O)C[C@@H]1C[C@H]2c3c(c4ccccc4n3C)C[C@@H]([C@@H]1CO)N2C,> 25,> 25,–
C/C=C1\C(=O)OC[C@H]2[C@@H]3Cc4c(n(C)c5ccccc45)[C@H](C[C@@H]12)N3,> 25,> 25,–
C[C@H](O)C[C@H]1C[C@@H]2N3COC[C@@H]1[C@@H]3CC21C(=O)N(C)c2ccccc21 (some centres not stated),> 25,> 25,–
CC(=O)C[C@@H]1C[C@@H]2N3[C@@H](C)OC[C@H]1[C@@H]3C[C@]21C(=O)N(C)c2ccccc21,> 25,> 25,–
CC(=O)C1=COC[C@H]2[C@@H]3C[C@]4(C(=O)N(C)c5ccccc54)[C@H](C[C@@H]12)N3,> 25,> 25,–
CC(=O)C1=COC[C@H]2[C@@H]3C[C@]4(C(=O)Nc5ccccc54)[C@H](C[C@@H]12)N3,> 25,> 25,–
C[C@H](O)C[C@@H]1C[C@@H]2N[C@@H](C[C@@]23C(=O)N(C)c2ccccc23)[C@@H]1CO,> 25,> 25,–
C[C@@H]1OC[C@@H]2[C@H]3C[C@H]4c5c(c6ccccc6n5C)C[C@@H]2N4[C@H](O)[C@H]31,> 25,> 25,40
C[C@@H]1OC[C@@H]2[C@@H](C[C@H]3c4c(c5ccccc5n4C)C[C@@H]2N3C)[C@@H]1CO,> 25,> 25,–
C[C@@H]1OC[C@@H]2[C@@H](C[C@H]3c4[nH]c5ccccc5c4C[C@@H]2N3C)[C@H]1CO,> 25,> 25,–
C/C=C1/CN2CCc3c4n(c5ccccc35)[C@H](C(=O)OC)[C@H]1C[C@@H]42,> 25,> 25,40
C[C@H](O)C1=CN2[C@H]3C[C@H]1[C@@H](CO)[C@@H]2Cc1c3n(C)c2ccccc12,> 25,> 25,–
C/C=C1/CN2[C@H]3C[C@H]1C(CO)[C@@H]2Cc1c3[nH]c2ccccc12 (some centres not stated),> 25,> 25,–
CC(=O)C(CC(=O)O)[C@@H]1C[C@H]2c3c(c4ccccc4n3C)C[C@@H]([C@@H]1CO)N2C (some centres not stated),> 25,> 25,–
CC1=C(C=O)[C@@H]2C[C@H]3c4c(c5ccccc5n4C)C[C@@H]([C@@H]2CO1)N3C [ALSTONERINAL],> 25,> 25,–
CC(=O)C1=COC[C@@H]2[C@H]1C[C@H]1c3c(c4ccccc4n3C)C[C@@H]2N1C [ALSTONERINE],> 25,> 25,10
C[C@@H]1OC[C@@H]2[C@@H](C[C@H]3c4c(c5ccccc5n4C)C[C@@H]2N3C)[C@H]1CO [MACROCARPINE B],> 25,> 25,–
C[C@@H]1OC[C@@H]2[C@@H](C[C@H]3c4c(c5ccccc5n4C)C[C@@H]2N3C)[C@@H]1C=O [Talcarpine],> 25,> 25,–

# Reference: ChEMBL document CHEMBL3351669, “Oxidized derivatives of macroline, sarpagine, and pleiocarpamine alkaloids from Alstonia angustifolia” (J Nat Prod, 2014)
